In ChEMBL document CHEMBL1154352, “Toll-like receptor 7 selective synthetic oligoribonucleotide agonists: synthesis and structure-activity relationship studies” (J Med Chem, 2009):
The source made the active and inactive calls. The rule behind the calls is not given here.

Legend:
PBMC [1] = test: Immunomodulatory activity in human PBMC assessed as induction of TNFalpha at 100 ug/ml after 24 hrs; format: functional, cell-based
Outline: (§1)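 Human PBMCs plated at 5 × 10^6 cells/mL; compounds dissolved in PBS added at various concentrations, 37 °C for 24 h. Supernatant cytokines/chemokines quantified with human Luminex multiplex kit.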

[2] = target: T1, Toll-like receptor 9 (Mus musculus) (UniProt Q9EQU3); test: Activation of mouse TLR9 expressed in HEK293 assessed as induction of NF-kappaB activity reporter gene assay; format: cell-based
T1 sequence (whole entry): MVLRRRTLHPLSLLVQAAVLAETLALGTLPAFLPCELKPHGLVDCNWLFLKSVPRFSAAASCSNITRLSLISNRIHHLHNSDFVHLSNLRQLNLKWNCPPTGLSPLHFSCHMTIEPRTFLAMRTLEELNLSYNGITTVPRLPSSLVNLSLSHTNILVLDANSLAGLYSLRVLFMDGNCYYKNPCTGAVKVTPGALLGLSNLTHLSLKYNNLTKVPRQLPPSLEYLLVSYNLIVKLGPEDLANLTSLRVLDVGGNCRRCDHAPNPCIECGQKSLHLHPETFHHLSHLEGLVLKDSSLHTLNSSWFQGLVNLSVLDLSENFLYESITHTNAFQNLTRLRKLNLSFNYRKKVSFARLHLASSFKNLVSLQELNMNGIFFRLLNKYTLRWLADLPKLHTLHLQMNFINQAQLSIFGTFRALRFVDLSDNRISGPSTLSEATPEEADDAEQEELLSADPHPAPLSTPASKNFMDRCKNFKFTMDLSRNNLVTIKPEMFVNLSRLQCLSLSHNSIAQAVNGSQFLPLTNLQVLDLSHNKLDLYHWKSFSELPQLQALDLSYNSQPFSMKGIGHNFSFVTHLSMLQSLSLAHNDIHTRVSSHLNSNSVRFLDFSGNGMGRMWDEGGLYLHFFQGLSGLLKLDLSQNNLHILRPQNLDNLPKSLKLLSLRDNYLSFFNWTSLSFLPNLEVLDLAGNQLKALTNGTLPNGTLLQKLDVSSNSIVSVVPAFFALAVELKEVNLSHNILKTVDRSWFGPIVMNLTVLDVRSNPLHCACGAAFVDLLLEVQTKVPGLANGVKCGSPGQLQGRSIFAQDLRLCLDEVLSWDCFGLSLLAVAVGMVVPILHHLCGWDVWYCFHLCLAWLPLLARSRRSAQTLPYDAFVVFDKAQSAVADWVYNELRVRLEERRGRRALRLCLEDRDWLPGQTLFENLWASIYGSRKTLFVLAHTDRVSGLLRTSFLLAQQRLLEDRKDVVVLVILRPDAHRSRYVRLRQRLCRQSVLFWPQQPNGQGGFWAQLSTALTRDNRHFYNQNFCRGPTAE

PBMC [3] = test: Immunomodulatory activity in human PBMC assessed as induction of IFN-alpha at 100 ug/ml after 24 hrs
PBMC [4] = test: Immunomodulatory activity in human PBMC assessed as induction of IL12 at 100 ug/ml after 24 hrs; format: functional, cell-based; outline: as §1
Homo sapiens = organism: Homo sapiens; test: Ratio of human TLR7 activity to human TLR8 activity
Outline: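 TLR7/TLR8 ratio computed from fold NF-κB (SEAP reporter) activation in HEK293 cells stably expressing human TLR7 versus TLR8, compounds at 50 μg/mL, 18 h exposure; representative of three independent experiments.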

[5] = target: T2, Toll-like receptor 7 (Homo sapiens) (UniProt Q9NYK1); test: Activation of human TLR7 expressed in HEK293XL assessed as fold induction of NF-kappaB activity at 50 ug/ml after 18 hrs by reporter gene assay relative to control
T2 sequence (whole entry): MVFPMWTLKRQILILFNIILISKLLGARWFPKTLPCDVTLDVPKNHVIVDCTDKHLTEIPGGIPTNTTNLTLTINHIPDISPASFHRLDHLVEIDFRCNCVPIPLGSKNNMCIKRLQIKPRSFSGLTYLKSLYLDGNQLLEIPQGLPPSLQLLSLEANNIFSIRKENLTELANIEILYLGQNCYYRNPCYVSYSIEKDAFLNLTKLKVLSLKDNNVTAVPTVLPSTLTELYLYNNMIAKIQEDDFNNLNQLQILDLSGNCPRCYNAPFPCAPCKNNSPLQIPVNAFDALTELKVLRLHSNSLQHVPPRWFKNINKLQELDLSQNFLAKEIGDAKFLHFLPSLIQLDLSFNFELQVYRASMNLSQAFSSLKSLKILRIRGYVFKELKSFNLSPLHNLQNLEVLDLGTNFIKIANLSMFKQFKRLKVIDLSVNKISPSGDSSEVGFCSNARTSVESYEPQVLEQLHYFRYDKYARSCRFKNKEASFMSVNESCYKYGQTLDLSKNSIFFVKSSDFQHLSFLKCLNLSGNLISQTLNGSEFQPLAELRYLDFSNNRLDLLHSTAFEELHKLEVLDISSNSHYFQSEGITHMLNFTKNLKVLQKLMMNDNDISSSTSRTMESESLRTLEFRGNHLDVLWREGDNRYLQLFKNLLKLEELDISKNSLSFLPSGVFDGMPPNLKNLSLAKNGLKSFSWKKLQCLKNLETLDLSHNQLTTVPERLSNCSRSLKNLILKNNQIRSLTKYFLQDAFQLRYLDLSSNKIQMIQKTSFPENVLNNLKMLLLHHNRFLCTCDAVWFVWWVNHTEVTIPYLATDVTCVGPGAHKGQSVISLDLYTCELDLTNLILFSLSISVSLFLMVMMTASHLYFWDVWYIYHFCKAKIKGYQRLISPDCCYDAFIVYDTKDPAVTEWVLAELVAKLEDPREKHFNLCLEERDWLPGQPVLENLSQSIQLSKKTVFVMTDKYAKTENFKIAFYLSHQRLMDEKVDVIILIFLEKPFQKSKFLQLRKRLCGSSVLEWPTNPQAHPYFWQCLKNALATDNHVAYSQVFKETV
Outline: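 HEK293 cells stably expressing human TLR7 or TLR8, transiently transfected with SEAP reporter plasmid; medium replaced, SIMRA compounds added, 18 h incubation. Supernatant SEAP measured by QuantiBlue; expressed as fold increase in NF-κB activity over PBS control. Tabulated data at 50 μg/mL, representative of three independent experiments.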

[6] = target: Toll-like receptor 3 (Homo sapiens) (UniProt O15455); test: Activation of human TLR3 expressed in HEK293 assessed as induction of NF-kappaB activity reporter gene assay; format: cell-based
Splenocyte [7] = test: Immunomodulatory activity in C57BL/6 mouse splenocytes bearing TLR7 receptor assessed as IL12 release at 100 ug/ml after 24 hrs by ELISA; format: functional, cell-based
Outline: (§2)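 C57BL/6 splenocytes in RPMI 1640 with 10% FBS, penicillin/streptomycin, 2 mM L-glutamine, plated at 5 × 10^6 cells/mL; compounds in PBS added, 37 °C for 24 h. Supernatant IL-12 and IL-6 by ELISA; representative of three independent experiments.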

Splenocyte [8] = test: Immunomodulatory activity in C57BL/6 mouse splenocytes bearing TLR7 receptor assessed as IL6 release at 100 ug/ml after 24 hrs by ELISA; format: functional, cell-based; outline: as §2

Sequence of Toll-like receptor 3 (Homo sapiens) (O15455 whole entry): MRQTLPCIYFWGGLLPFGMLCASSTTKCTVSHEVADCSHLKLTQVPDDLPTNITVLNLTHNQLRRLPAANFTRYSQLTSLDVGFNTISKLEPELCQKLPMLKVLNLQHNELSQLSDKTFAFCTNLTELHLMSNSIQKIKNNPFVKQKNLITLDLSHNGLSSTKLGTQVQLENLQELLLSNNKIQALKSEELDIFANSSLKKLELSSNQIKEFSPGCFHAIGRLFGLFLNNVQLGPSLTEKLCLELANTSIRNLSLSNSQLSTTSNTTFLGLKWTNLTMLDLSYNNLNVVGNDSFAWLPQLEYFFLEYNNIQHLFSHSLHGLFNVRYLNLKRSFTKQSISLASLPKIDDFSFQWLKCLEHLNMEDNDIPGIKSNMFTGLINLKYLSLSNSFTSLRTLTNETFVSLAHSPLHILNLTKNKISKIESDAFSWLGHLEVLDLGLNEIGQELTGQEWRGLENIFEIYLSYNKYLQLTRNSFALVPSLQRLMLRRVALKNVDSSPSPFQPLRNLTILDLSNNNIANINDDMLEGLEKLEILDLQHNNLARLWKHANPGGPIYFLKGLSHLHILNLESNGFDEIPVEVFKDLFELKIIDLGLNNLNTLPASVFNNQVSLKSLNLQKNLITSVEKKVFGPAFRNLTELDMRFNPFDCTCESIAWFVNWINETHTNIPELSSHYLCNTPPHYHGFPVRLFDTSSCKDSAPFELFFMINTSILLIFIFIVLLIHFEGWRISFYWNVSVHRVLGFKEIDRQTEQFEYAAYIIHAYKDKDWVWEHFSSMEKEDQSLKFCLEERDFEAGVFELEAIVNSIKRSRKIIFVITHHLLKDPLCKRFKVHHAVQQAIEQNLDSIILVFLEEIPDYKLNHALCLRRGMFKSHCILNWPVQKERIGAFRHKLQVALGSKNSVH

Row | Activity [2] | Activity (Homo sapiens) | fold change (FC) [5] | Activity [6] | Activity (Splenocyte [7]) | Activity (Splenocyte [8]) | Ratio (Homo sapiens) | Structure (SMILES) | Activity (PBMC [1]) | IFN-alpha (PBMC [3]) | Activity (PBMC [4])
1 | inactive | Active | 0.3 | inactive | – | – | – | Nc1ncnc2c1ncn2[C@@H]1O[C@H](CO)[C@@H](OP(=O)(S)OC[C@H]2O[C@@H](n3cnc4c(N)ncnc43)[C@H](O)[C@@H]2OP(=O)(S)OC[C@H]2O[C@@H](n3cnc4c(N)ncnc43)[C@H](O)[C@@H]2OP(=O)(S)OC[C@H]2O[C@@H](n3cnc4c(N)ncnc43)[C@H](O)[C@@H]2OP(=O)(S)OC[C@H]2O[C@@H](n3cnc4c(N)ncnc43)[C@H](O)[C@@H]2OP(=O)(S)OC[C@H]2O[C@@H](n3cnc4c(N)ncnc43)[C@H](O)[C@@H]2OP(=O)(S)OC[C@H]2O[C@@H](n3cnc4c(N)ncnc43)[C@H](O)[C@@H]2OP(=O)(S)OC[C@H]2O[C@@H](n3cnc4c(N)ncnc43)[C@H](O)[C@@H]2OP(=O)(S)OC[C@H]2O[C@@H](n3cnc4c(N)ncnc43)[C@H](O)[C@@H]2OP(=O)(S)OC[C@H]2O[C@@H](n3cnc4c(N)ncnc43)[C@H](O)[C@@H]2OP(=O)(S)OC[C@H]2O[C@@H](n3cnc4c(N)ncnc43)[C@H](O)[C@@H]2OP(=O)(S)OCC(O)COP(=O)(S)O[C@H]2[C@@H](O)[C@H](n3cnc4c(N)ncnc43)O[C@@H]2COP(=O)(S)O[C@H]2[C@@H](O)[C@H](n3cnc4c(N)ncnc43)O[C@@H]2COP(=O)(S)O[C@H]2[C@@H](O)[C@H](n3cnc4c(N)ncnc43)O[C@@H]2COP(=O)(S)O[C@H]2[C@@H](O)[C@H](n3cnc4c(N)ncnc43)O[C@@H]2COP(=O)(S)O[C@H]2[C@@H](O)[C@H](n3cnc4c(N)ncnc43)O[C@@H]2COP(=O)(S)O[C@H]2[C@@H](O)[C@H](n3cnc4c(N)ncnc43)O[C@@H]2COP(=O)(S)O[C@H]2[C@@H](O)[C@H](n3cnc4c(N)ncnc43)O[C@@H]2COP(=O)(S)O[C@H]2[C@@H](O)[C@H](n3cnc4c(N)ncnc43)O[C@@H]2COP(=O)(S)O[C@H]2[C@@H](O)[C@H](n3cnc4c(N)ncnc43)O[C@@H]2COP(=O)(S)O[C@H]2[C@@H](O)[C@H](n3cnc4c(N)ncnc43)O[C@@H]2COP(=O)(S)O[C@H]2[C@@H](O)[C@H](n3cnc4c(N)ncnc43)O[C@@H]2CO)[C@H]1O (stereo partly drawn) | 1.6 pg/mL | 0 pg/mL | 183 pg/mL
2 | inactive | – | 6.1 | inactive | Active | Active | 8.7 | Nc1ccn([C@@H]2O[C@H](COP(=O)(S)O[C@H]3[C@@H](O)[C@H](n4ccc(N)nc4=O)O[C@@H]3COP(=O)(S)O[C@H]3[C@@H](O)[C@H](n4cnc5c(N)ncnc54)O[C@@H]3COP(=O)(S)O[C@H]3[C@@H](O)[C@H](n4ccc5c(=O)[nH]c(N)nc54)O[C@@H]3COP(=O)(S)O[C@H]3[C@@H](O)[C@H](n4ccc(=O)[nH]c4=O)O[C@@H]3COP(=O)(S)O[C@H]3[C@@H](O)[C@H](n4ccc(=O)[nH]c4=O)O[C@@H]3COP(=O)(S)O[C@H]3[C@@H](O)[C@H](n4ccc(N)nc4=O)O[C@@H]3COP(=O)(S)O[C@H]3[C@@H](O)[C@H](n4cnc5c(N)ncnc54)O[C@@H]3CO)[C@@H](OP(=O)(S)OC[C@H]3O[C@@H](n4ccc(=O)[nH]c4=O)[C@H](O)[C@@H]3OP(=O)(S)OC[C@H]3O[C@@H](n4ccc5c(=O)[nH]c(N)nc54)[C@H](O)[C@@H]3OP(=O)(S)OC[C@H]3O[C@@H](n4ccc(=O)[nH]c4=O)[C@H](O)[C@@H]3OP(=O)(S)OCC(O)COP(=O)(S)O[C@H]3[C@@H](O)[C@H](n4ccc(=O)[nH]c4=O)O[C@@H]3COP(=O)(S)O[C@H]3[C@@H](O)[C@H](n4ccc5c(=O)[nH]c(N)nc54)O[C@@H]3COP(=O)(S)O[C@H]3[C@@H](O)[C@H](n4ccc(=O)[nH]c4=O)O[C@@H]3COP(=O)(S)O[C@H]3[C@@H](O)[C@H](n4ccc(N)nc4=O)O[C@@H]3COP(=O)(S)O[C@H]3[C@@H](O)[C@H](n4ccc(N)nc4=O)O[C@@H]3COP(=O)(S)O[C@H]3[C@@H](O)[C@H](n4cnc5c(N)ncnc54)O[C@@H]3COP(=O)(S)O[C@H]3[C@@H](O)[C@H](n4ccc5c(=O)[nH]c(N)nc54)O[C@@H]3COP(=O)(S)O[C@H]3[C@@H](O)[C@H](n4ccc(=O)[nH]c4=O)O[C@@H]3COP(=O)(S)O[C@H]3[C@@H](O)[C@H](n4ccc(=O)[nH]c4=O)O[C@@H]3COP(=O)(S)O[C@H]3[C@@H](O)[C@H](n4ccc(N)nc4=O)O[C@@H]3COP(=O)(S)O[C@H]3[C@@H](O)[C@H](n4cnc5c(N)ncnc54)O[C@@H]3CO)[C@H]2O)c(=O)n1 (stereo partly drawn) | – | – | –
